HEK293 NFkB inh: inhibitors of the PMA/ionomycin-induced NF-kB reporter in HEK293 cells; HEK-293 NF-kB luciferase reporter, luminescence; inhibition, % at 3 µM; 62,000 tested, 0.21% active; AID 465;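 active = inhibition above the mean of all tested compounds plus 3 SD, cut at about 40% in these data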;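 note: 0% = stimulated DMSO wells and 100% = 10 µM reference inhibitor 5653914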
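Signal: luciferase luminescence; Material: HEK-293 cells with stable firefly luciferase reporter driven by four HIV NF-kB elements; Probe or stimulus: PMA with ionomycin; Replication: tested once; Times: 1 h compound pretreatment, then 16 h stimulation at 37 °C, 5% CO2; Benchmarks: DMSO and 10 µM reference inhibitor; Evaluation: per-plate % inhibition versus controls.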
M1 antagonist: blocks the rat M1 muscarinic receptor response to acetylcholine; CHO-M1 cells, Fluo-4 calcium, ACh EC80 antagonist mode; stronger effect = lower value; 64,000 tested, 3.4% active; B-score at 10 µM; P08482;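 active = calcium fluorescence response, raw or row-and-column corrected B-score, differing from the plate sample mean either way at a set confidence level, mostly lower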
MKP-1 inh: inhibitors of human MKP-1 phosphatase | 65,000 tested, 0.15% active | P28562 | inhibition, %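 (compounds tested at a single concentration somewhere between 10 and 100 µM)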 | recombinant MKP-1, OMFP hydrolysis fluorescence | AID 374;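 active = inhibition above about 50%, limit read from the data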;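 note: 0% = DMSO max control wells and 100% = wells with enzyme stopped by NaOH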
Her2 expr inh: Her2 kinase expression inhibition; SKBR-3 HER2 protein level, AlphaScreen, 18-24 h; stronger effect = lower value; HER2 level % of control, % at 10 µM; P04626; 65,000 tested, 0.69% active;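 active = HER2 level under 5% of the carrier-only control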;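 note: 100% = DMSO carrier and 0% = 500 nM PU-H71 HSP90 inhibitor; lower value means stronger loss of Her2 protein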
M1 agonist: agonists of M1 muscarinic receptor. CHO-M1 cells, Fluo-4 calcium fluorescence, agonist mode; stronger effect = higher value. B-score at 10 µM. 64,000 tested, 3% active;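 active = fluorescence rise, raw or as B-score row- and column-corrected plate score, outside the 99.7% band of its plate's samples, either direction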
Cdc25B inh: inhibitors of human Cdc25B phosphatase. recombinant Cdc25B, OMFP fluorescence Ex485/Em525. P30305. inhibition, %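 (compounds tested at 10 µM final in the well)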. 65,000 tested, 0.1% active; in the data active = inhibition above about 50%
Target sequence (P30305 whole entry, looked up): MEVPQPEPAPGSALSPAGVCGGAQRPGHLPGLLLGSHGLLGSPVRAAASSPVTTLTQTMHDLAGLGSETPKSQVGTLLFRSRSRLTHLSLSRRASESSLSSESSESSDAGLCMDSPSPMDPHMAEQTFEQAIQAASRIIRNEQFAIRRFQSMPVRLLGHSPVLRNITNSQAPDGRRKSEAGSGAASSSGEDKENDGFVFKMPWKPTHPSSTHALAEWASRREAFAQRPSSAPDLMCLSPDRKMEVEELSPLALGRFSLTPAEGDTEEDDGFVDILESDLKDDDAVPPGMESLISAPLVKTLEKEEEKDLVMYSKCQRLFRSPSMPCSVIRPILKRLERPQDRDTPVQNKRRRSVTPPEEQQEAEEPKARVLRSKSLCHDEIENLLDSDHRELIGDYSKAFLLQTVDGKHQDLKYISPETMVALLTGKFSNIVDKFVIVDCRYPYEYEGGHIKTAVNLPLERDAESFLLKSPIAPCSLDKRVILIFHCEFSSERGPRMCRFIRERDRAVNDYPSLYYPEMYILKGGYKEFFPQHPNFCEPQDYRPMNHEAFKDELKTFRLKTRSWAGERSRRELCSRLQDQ
M1 antag conf: confirmation of rat M1 muscarinic receptor antagonists | shares compounds with M1 antagonist | CHO-M1 cells, Fluo-4 calcium, ACh EC80 antagonism; stronger effect = lower value | calcium response (max-min fluorescence) at 10 µM | 1,700 tested, 43% active | AID 677;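 active = calcium response below the same-plate mean of wells given acetylcholine alone at its 80%-effect dose, minus 3 SD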;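 note: raw fluorescence intensity difference in arbitrary instrument units and not normalized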
mGluR4 antag: acts on human mGluR4 in M1 antagonist selectivity test | shares compounds with M1 antagonist | CHO-mGluR4 calcium flux, Fluo-4 fluorescence, glutamate EC80; stronger effect = lower value | fluorescence response (max-min) at 10 µM | 1,700 tested, 0.9% active | AID 678;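 active = fluorescence response below the plate's average for near-maximal glutamate wells, less 3 SD of those wells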;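 note: raw unnormalized fluorescence span taken in the window right after glutamate addition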
* hit, by the source's call. Hits are enriched below; roughly 6.8% of the tested compounds scored in any of these assays.

What do the screens show for `CCN(CC)CCN=Cc1c(O)n(CCc2ccccc2)c(=O)[nH]c1=O`?
M1 antagonist: 0.38; MKP-1 inh: -22.0; Her2 expr inh: 132.0; M1 agonist: 1.46; Cdc25B inh: -40.7

How did CCOC(=O)C1CCN(C(C)C(=O)c2c(C)[nH]c3cc(C)ccc23)CC1 (stereo not drawn) do in these assays?
HEK293 NFkB inh: 9.6; M1 antagonist: -4.31*; MKP-1 inh: -5.2; Her2 expr inh: 132.8; M1 agonist: 1.36; Cdc25B inh: -1.0; M1 antag conf: 445*; mGluR4 antag: 251

How did CCN(CC)CCCN=Cc1c(O)n(-c2ccccc2F)c(=O)[nH]c1=O do in these assays?
HEK293 NFkB inh: -0.8; M1 antagonist: -2.29*; MKP-1 inh: -20.4; Her2 expr inh: 88.9; M1 agonist: -0.607; Cdc25B inh: 5.0; M1 antag conf: 635; mGluR4 antag: 207

What do the screens show for `CN(CC1COc2ccccc2O1)c1nc(-c2cccnc2)nc2ccccc12` (stereo not drawn)?
HEK293 NFkB inh: 25.1; M1 antagonist: -3.88*; MKP-1 inh: 24.8; Her2 expr inh: 43.8; M1 agonist: 1.67; Cdc25B inh: -19.9; M1 antag conf: 573; mGluR4 antag: 228

How did CCCCCn1c(=O)c(C(=O)Nc2ccncc2)c(O)c2ccccc21 do in these assays?
HEK293 NFkB inh: -12.1; M1 antagonist: 0.0202; MKP-1 inh: 1.1; Her2 expr inh: 21.8; M1 agonist: -0.324; Cdc25B inh: -18.0

Results for c1ccc(C2CC3CC4(CCCC4)N2O3)cc1 (stereo not drawn) ?
HEK293 NFkB inh: 15.1; M1 antagonist: 0.569; MKP-1 inh: -4.1; Her2 expr inh: 121.3; M1 agonist: 0.112; Cdc25B inh: -14.5

How did CCOC(=O)C1(c2ccccc2)CCN(Cc2cccc(C(=O)O)c2)CC1 do in these assays?
HEK293 NFkB inh: 16.5; M1 antagonist: -3.83*; MKP-1 inh: 5.2; Her2 expr inh: 84.7; M1 agonist: 0.226; Cdc25B inh: -2.7; M1 antag conf: 630; mGluR4 antag: 198

How did CCOc1ccc(Br)c(C2(O)CC(C)N(C)CC2C)c1 (stereo not drawn) do in these assays?
HEK293 NFkB inh: 23.2; M1 antagonist: -1.16; MKP-1 inh: -23.3; Her2 expr inh: 113.8; M1 agonist: 0.65; Cdc25B inh: 3.0

Results for CN1C2CCC1CC(OC(=O)c1ccc(Cl)cc1)C2 (stereo not drawn) ?
HEK293 NFkB inh: -0.9; M1 antagonist: -19.5*; MKP-1 inh: -5.0; Her2 expr inh: 105.9; M1 agonist: 0.0129; Cdc25B inh: -12.0; M1 antag conf: 60.6*; mGluR4 antag: 230

What do the screens show for `COC(=O)C(O)(c1ccc2c(c1)CCCN2)C(F)(F)F` (stereo not drawn)?
HEK293 NFkB inh: 10.2; M1 antagonist: -0.902; MKP-1 inh: -2.1; Her2 expr inh: 108.7; M1 agonist: 0.34; Cdc25B inh: 2.2

Results for CCN(CC)CCCN=Cc1c(O)n(-c2cccc(C)c2C)c(=O)[nH]c1=O ?
HEK293 NFkB inh: 8.4; M1 antagonist: -0.542; MKP-1 inh: -9.3; Her2 expr inh: 123.5; M1 agonist: 0.611; Cdc25B inh: 2.4

What do the screens show for `O=C1C2CCN(CC2)[C@@H]1Cc1ccc2ccccc2c1O`?
M1 antagonist: -4.56*; MKP-1 inh: -22.8; Her2 expr inh: 128.3; M1 agonist: -0.616; Cdc25B inh: -1.6; M1 antag conf: 91.6*; mGluR4 antag: 243

Results for CCCC(C)(COC(N)=O)COC(=O)NC(C)C (stereo not drawn) ?
M1 antagonist: 1.84; MKP-1 inh: -10.4; Her2 expr inh: 91.5; M1 agonist: -0.423; Cdc25B inh: -26.8

Results for O=C(COc1ccc(S(=O)(=O)N2CCCCC2)cc1)N1CCN(Cc2ccccc2)CC1 ?
HEK293 NFkB inh: 6.3; M1 antagonist: 0.416; MKP-1 inh: -1.1; Her2 expr inh: 89.5; M1 agonist: -0.399; Cdc25B inh: -7.0

Results for CN1CCN(CCC(C#N)(c2ccccc2)c2ccccc2)CC1 ?
HEK293 NFkB inh: 19.1; M1 antagonist: -17*; MKP-1 inh: -4.8; Her2 expr inh: 76.4; M1 agonist: 0.0707; Cdc25B inh: -10.3; M1 antag conf: 16.2*; mGluR4 antag: 230

How did COC1=CC(=O)OC(/C=C/c2ccccc2)C1 (stereo not drawn) do in these assays?
M1 antagonist: 0.529; MKP-1 inh: -4.2; Her2 expr inh: 98.4; M1 agonist: -0.267; Cdc25B inh: -1.2

Results for O=C1NC(=O)C(CCc2ccncc2)(C2CCCCC2)C(=O)N1 ?
HEK293 NFkB inh: 0.1; M1 antagonist: -4.59*; MKP-1 inh: -19.4; Her2 expr inh: 81.5; M1 agonist: 0.018; Cdc25B inh: 8.4; M1 antag conf: 550*; mGluR4 antag: 185

What do the screens show for `CC(c1ccccc1)n1cncc1C(=O)N1CCCC1=O` (stereo not drawn)?
HEK293 NFkB inh: 13.7; M1 antagonist: 0.0065; MKP-1 inh: 1.6; Her2 expr inh: 158.4; M1 agonist: -1.36; Cdc25B inh: -21.6

What do the screens show for `O/N=C1\CCC2CN(C3CCCCC3)CC2C1` (stereo not drawn)?
HEK293 NFkB inh: 12.7; M1 antagonist: -0.775; MKP-1 inh: -1.2; Her2 expr inh: 97.6; M1 agonist: -0.669; Cdc25B inh: -4.9

Results for CCCCCCn1c(=O)c(C(=O)Nc2c(C)n(C)n(-c3ccccc3)c2=O)c(O)c2ccccc21 ?
HEK293 NFkB inh: 6.4; M1 antagonist: -8.01*; MKP-1 inh: -35.8; Her2 expr inh: 93.1; M1 agonist: 1.53; Cdc25B inh: 2.6; M1 antag conf: 167*; mGluR4 antag: 234

Results for CCOC(=O)C1=C(C)N(C)C2(C)CC1c1ccccc1O2 (stereo not drawn) ?
HEK293 NFkB inh: 0.1; M1 antagonist: -2.39*; MKP-1 inh: 3.5; Her2 expr inh: 107.6; M1 agonist: 0.859; Cdc25B inh: -0.7; M1 antag conf: 563; mGluR4 antag: 209

What do the screens show for `COc1cc(CN2CCN(C(=O)COc3ccccc3)CC2)cc(OC)c1OC`?
HEK293 NFkB inh: 15.1; M1 antagonist: 0.364; MKP-1 inh: 5.6; Her2 expr inh: 107.5; M1 agonist: -1.02; Cdc25B inh: -3.3

What do the screens show for `CN1C(=O)C(Cc2cccc3ccccc23)C(=O)N(C)C1=O`?
HEK293 NFkB inh: 0.9; M1 antagonist: 0.164; MKP-1 inh: -11.4; Her2 expr inh: 139.4; M1 agonist: 0.308; Cdc25B inh: -5.8

How did CC(NC(=O)Oc1ccccc1)C(c1cccs1)N1CCOCC1 (stereo not drawn) do in these assays?
HEK293 NFkB inh: -6.3; M1 antagonist: -0.551; MKP-1 inh: 34.9; Her2 expr inh: 123.0; M1 agonist: 0.447; Cdc25B inh: -7.7

Results for O=C(COc1ccc2ccccc2c1)N1CCN(C2CCN(Cc3ccccc3)CC2)CC1 ?
M1 antagonist: -2.38*; MKP-1 inh: -9.5; Her2 expr inh: 113.6; M1 agonist: -0.884; Cdc25B inh: 0.6; M1 antag conf: 530; mGluR4 antag: 252

Screens (PubChem)
